PAD4 FP inh: human PAD4 inhibitors, primary screen, biochemical, fluorescence polarization, 1536-well format. recombinant PAD4, RCA probe fluorescence polarization. Protein-arginine deiminase type-4 (Homo sapiens), Q9UM07. hit rate 0.41% among 330,000. inhibition, % at 6.36 µM. AID 485272, 2010;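 active = percent inhibition above a cutoff equal to the mean of all tested compounds plus 3 SD, cut at about 15% in these data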
PRMT1 FP inh: PRMT1 methyltransferase inhibitors, primary screen, biochemical, fluorescence polarization; Protein arginine N-methyltransferase 1 (Homo sapiens), Q99873; inhibition, % at 2.79 µM; AID 652257, 2013; hit rate 1.3% among 370,000; recombinant PRMT1, activity-based probe fluorescence polarization;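 active = inhibition above about 21% made by adding two undisclosed values, limit read from the data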
Target sequence (Q99873 whole entry, looked up): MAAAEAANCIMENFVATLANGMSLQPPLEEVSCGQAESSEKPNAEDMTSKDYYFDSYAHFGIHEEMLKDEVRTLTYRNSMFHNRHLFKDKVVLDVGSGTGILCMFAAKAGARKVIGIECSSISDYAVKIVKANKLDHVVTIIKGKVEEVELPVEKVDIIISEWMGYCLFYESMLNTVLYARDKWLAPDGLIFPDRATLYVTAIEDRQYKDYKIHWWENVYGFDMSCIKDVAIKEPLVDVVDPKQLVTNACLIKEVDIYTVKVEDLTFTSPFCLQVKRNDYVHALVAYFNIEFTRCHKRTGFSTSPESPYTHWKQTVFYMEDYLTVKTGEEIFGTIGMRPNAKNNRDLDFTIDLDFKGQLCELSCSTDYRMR
SIAE primary: human SIAE inhibitors, primary screen, biochemical, fluorescence polarization, FP-Rh probe, 1536-well HTS; AID 1053197, 2014; SIAE FP-Rh probe binding; inhibition, % at 9.66 µM; Sialate O-acetylesterase (Homo sapiens), Q9HAT2; hit rate 0.69% among 370,000;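 active = inhibition above a cutoff: mean of compounds within the control limits plus 3 SD of those, cut at about 17% in these data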
GSTO1 inh: inhibitors of recombinant GSTO1, primary screen, counter-screen for RBBP9 inhibitor project, biochemical, fluorescence polarization | Glutathione S-transferase omega-1 (Homo sapiens), P78417 | activity-based probe fluorescence polarization | inhibition, % at 5.96 µM | hit rate 1.1% among 300,000 | AID 1974, 2009;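 active = inhibition above the campaign mean inhibition plus 3 SD, cut at about 35% in these data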
Target sequence (P78417 whole entry, looked up): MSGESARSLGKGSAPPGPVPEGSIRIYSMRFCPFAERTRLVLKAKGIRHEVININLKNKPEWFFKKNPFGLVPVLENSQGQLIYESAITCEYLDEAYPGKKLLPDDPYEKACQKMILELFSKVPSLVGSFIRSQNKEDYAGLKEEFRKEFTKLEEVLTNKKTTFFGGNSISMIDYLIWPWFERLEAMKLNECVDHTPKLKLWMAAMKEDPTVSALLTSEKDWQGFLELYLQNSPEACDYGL
RBBP9 inhibitor: human RBBP9 inhibitors, primary screen, biochemical, fluorescence polarization, FP-Rh probe, HTS | AID 1515, 2009 | inhibition, % at 7.94 µM | Serine hydrolase RBBP9 (Homo sapiens), O75884 | hit rate 0.2% among 220,000 | recombinant RBBP9;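 active = inhibition above the campaign mean of all tested compounds plus 3 SD, cut at about 14% in these data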
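Measured by: FP readout at 525/598 nm; material: recombinant human RBBP9; also added: Serine-hydrolase probe FP-Rh, 375 nM pre-mixing; medium: Tris buffer pH 8.0, NaCl, Pluronic; replication: one well per compound; doses: one concentration, 7.94 µM nominal, 0.794% DMSO; timing: preincubation 30 min plus labeling 45 min at 25 °C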
RBBP9 inh conf: human RBBP9 inhibitors, retest, confirmation, biochemical, fluorescence polarization, FP-Rh probe, triplicate; recombinant RBBP9; shares compounds with RBBP9 inhibitor; inhibition, % at 7.94 µM; hit rate 36% among 410;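 active = inhibition above the hit cutoff derived for the primary screen, cut at about 15% in these data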
GSTO1 inh conf: GSTO1 inhibitor hit confirmation, counter-screen for RBBP9 inhibitor project, biochemical, fluorescence polarization, triplicate; recombinant GSTO1, probe fluorescence polarization; inhibition, % at 5.96 µM; hit rate 54% among 2,400; AID 2176, 2009; shares compounds with GSTO1 inh;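 active = inhibition above the primary screen's cutoff, its mean inhibition plus 3 SD, cut at about 35% in these data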;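 note: loss of polarization as inhibitors block binding of rhodamine sulfonate ester activity probe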
PAD4 FP conf: human PAD4 inhibitors, confirmation, biochemical, fluorescence polarization. shares compounds with PAD4 FP inh. hit rate 28% among 1,200. recombinant PAD4, RCA probe fluorescence polarization. inhibition, % at 6.36 µM;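 active = mean inhibition across replicates above the hit cutoff set by the earlier primary screen, cut at about 15% in these data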;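 note: inhibitors block active-site labeling by the probe so polarization falls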
PRMT1 inh conf: PRMT1 methyltransferase inhibitors, confirmation, biochemical, fluorescence polarization, triplicate; inhibition, % at 2.79 µM; shares compounds with PRMT1 FP inh; hit rate 42% among 3,300; recombinant His-PRMT1, activity-based probe fluorescence polarization;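 active = mean inhibition across replicates above the hit cutoff derived for the earlier primary screen, cut at about 22% in these data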
SIAE inh conf: human SIAE inhibitors, retest, confirmation, biochemical, fluorescence polarization, FP-Rh probe, triplicate. AID 1117263, 2014. hit rate 13% among 2,300. inhibition, % at 9.66 µM. SIAE FP-Rh activity-based probe. shares compounds with SIAE primary;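 active = mean inhibition of the replicates above the hit cutoff set in the primary screen, cut at about 17% in these data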;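 note: inhibitors lower polarization as more probe stays unbound to SIAE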
Of the large screens only hits and unclear results are named; the others gave an inactive call (follow-up assays come after a bar, where shown). Hits are enriched below; roughly 2.7% of the tested compounds scored in any of these assays.

COc1cc(OC)c(N(C)C(=O)c2cc3c(s2)-c2ccccc2S(=O)(=O)C3)cc1Cl	none (no result: RBBP9 inhibitor)
COc1cc(OC)c(NC(=O)CC2SC(N)=NC2=O)cc1Cl (centres undefined)	none (no result: PAD4 FP inh, GSTO1 inh, RBBP9 inhibitor)
COCCN1C[C@@H](CO)O[C@@H](n2cnc3c(NCC(C)C)ncnc32)C1	none (no result: PAD4 FP inh, GSTO1 inh, RBBP9 inhibitor)
O=C(NN1C(=O)/C(=C/C=C/c2ccco2)SC1=S)c1ccccc1O	PRMT1 FP inh 42, RBBP9 inhibitor 23 | RBBP9 inh conf 15 | PRMT1 inh conf 32
CC(C)NC(=O)c1ccccc1NC(=O)Cc1ccc(Br)cc1	none
CC(=O)N(c1ccc2oc(=O)sc2c1)S(=O)(=O)c1ccccc1	PAD4 FP inh 18, PRMT1 FP inh 91, RBBP9 inhibitor 17 | RBBP9 inh conf inactive | PAD4 FP conf inactive | PRMT1 inh conf 65
Cc1nn(-c2ccccc2)c2c1C(c1ccccc1)C(C#N)=C(N)O2 (centres undefined)	PAD4 FP inh 61, GSTO1 inh 37, RBBP9 inhibitor 16 | RBBP9 inh conf inactive | PAD4 FP conf inactive
COc1ccc(C(=O)NC2CCCCCC2)cc1S(=O)(=O)N1CCOCC1	none (no result: RBBP9 inhibitor)
O=C(COC(=O)c1ccc([N+](=O)[O-])s1)Nc1cccc(S(=O)(=O)NC2=NCCCCC2)c1	none
CCCN(CCC)CC(O)Cn1cc(/C=C/C(=O)c2cccs2)c2ccccc21 (centres undefined)	none
Cc1nnc(Sc2cc(NCCO)c([N+](=O)[O-])c3nonc23)s1	PRMT1 FP inh 85, RBBP9 inhibitor 18 (no result: PAD4 FP inh, GSTO1 inh) | RBBP9 inh conf 24 | PRMT1 inh conf 89
CC(=O)Nc1ccc(S(=O)(=O)NC(C)CCc2ccccc2)cc1 (centres undefined)	none (no result: RBBP9 inhibitor)
CCCC(=Nc1ccccc1)C1=C(O)C(C(=O)OC)C(C)(C)CC1=O (centres undefined)	none
COc1ccc(OC)c2c1C(=O)C(Cl)=C(Cl)C2=O	PRMT1 FP inh 91, GSTO1 inh 58, RBBP9 inhibitor 79 | RBBP9 inh conf 81 | GSTO1 inh conf inactive
Cc1nnc(Sc2cc(NCCCO)c([N+](=O)[O-])c3nonc23)s1	PRMT1 FP inh 91, RBBP9 inhibitor 22 (no result: PAD4 FP inh, GSTO1 inh) | RBBP9 inh conf 30 | PRMT1 inh conf 84
O=C1CCCN2N=C(SCC(=O)Nc3ccc(OC(F)(F)F)cc3)SC2=N1	none (no result: RBBP9 inhibitor)
CCOc1ccc(S(=O)(=O)Nc2cc(Sc3ncn[nH]3)c3oc(=O)sc3c2)cc1	PAD4 FP inh 18, GSTO1 inh 47, RBBP9 inhibitor 22 (no result: PRMT1 FP inh, SIAE primary) | RBBP9 inh conf 20 | GSTO1 inh conf inactive | PAD4 FP conf inactive
COCCN=c1scc(-c2cccs2)n1/N=C/c1ccc(O)c(O)c1O	PRMT1 FP inh 54, RBBP9 inhibitor 36 | RBBP9 inh conf 63 | PRMT1 inh conf 27
N#C/C(=C\c1cc(O)c(O)c(O)c1)C(N)=O	PRMT1 FP inh 59, GSTO1 inh 59, RBBP9 inhibitor 18 | RBBP9 inh conf 20 | GSTO1 inh conf inactive
Cc1c(/C=N/O)sc2ccccc12	none
COc1ccc(C2C(C#N)=C(N)Oc3c2c(C)nn3-c2ccccc2)cc1Cn1nc(C)c([N+](=O)[O-])c1C (centres undefined)	PAD4 FP inh 42, RBBP9 inhibitor 18 | RBBP9 inh conf inactive | PAD4 FP conf inactive
COCCCNc1c2c3c(cccc3[nH]c1=O)C(=O)c1ccccc1-2	PAD4 FP inh 135, PRMT1 FP inh active, GSTO1 inh 79, RBBP9 inhibitor 49 | RBBP9 inh conf 80 | GSTO1 inh conf 92 | PAD4 FP conf 151
COc1ccc(-n2nc(C(=O)NCC(=O)Nc3cc(C)ccc3OC)c3ccccc3c2=O)c(OC)c1	none (no result: RBBP9 inhibitor)
CCn1c(CSc2nccn2C)nc2cc(C(=O)O)ccc21	PAD4 FP inh 35, RBBP9 inhibitor 15 (no result: PRMT1 FP inh, SIAE primary) | RBBP9 inh conf 17 | PAD4 FP conf 43
CCN1C(=O)[C@@H]2[C@@H]3CN(S(=O)(=O)c4ccc(C)cc4)[C@@H](c4ccccc4)[C@@H]3C(=O)C[C@@H]2C1=O	none (no result: PAD4 FP inh, GSTO1 inh, RBBP9 inhibitor)
Cc1cc(C(=O)CN2C(=O)NC3(CCCc4ccccc43)C2=O)c(C)n1C (centres undefined)	none
CCNc1nc2ccccc2[nH]1	none
CCOC(=O)c1c(C)n(C)c2cc(Br)c(O)c(O)c12	GSTO1 inh 45, RBBP9 inhibitor 17 | RBBP9 inh conf 31 | GSTO1 inh conf inactive
CC1=C(Nc2ccc(C(=O)O)cc2)C(=O)c2ccccc2C1=O	none (no result: RBBP9 inhibitor)
CCOc1cc(C(=O)Nc2cccnc2)cc(OCC)c1OCC	none (no result: RBBP9 inhibitor)
O=C(Nc1nccs1)C1CC=CCC1 (centres undefined)	none (no result: RBBP9 inhibitor)
Cc1ccc(S(=O)(=O)N(C(=O)c2ccco2)c2cc3sc(=O)oc3c3ccccc23)cc1	PAD4 FP inh 21, PRMT1 FP inh 84, SIAE primary 34, GSTO1 inh 66, RBBP9 inhibitor 40 | RBBP9 inh conf inactive | PAD4 FP conf inactive | SIAE inh conf inactive
Nc1nc(-c2ccco2)c(-c2ccco2)s1	PRMT1 FP inh 40, RBBP9 inhibitor 17 | RBBP9 inh conf inactive | PRMT1 inh conf inactive
COc1ccc(N/C=C2\CCc3ccccc3C2=O)cc1	PRMT1 FP inh 59, RBBP9 inhibitor 18 | RBBP9 inh conf inactive | PRMT1 inh conf 44
CCCN(CC(=O)Nc1ccc(F)c(F)c1F)Cc1cc(=O)n2ccsc2n1	none
Oc1ccc(-c2cn3c(n2)SCC3)cc1O	GSTO1 inh 53, RBBP9 inhibitor 21 | RBBP9 inh conf 51 | GSTO1 inh conf inactive
NC1=NC(=O)CC(C(=O)NCc2ccccc2)S1 (centres undefined)	PRMT1 FP inh 36, RBBP9 inhibitor 14 | RBBP9 inh conf inactive | PRMT1 inh conf inactive
